SENP6 inh: SENP6 protease inhibitors, primary screen, biochemical, luminescence, uHTS | AID 2599, 2010 | actives 1.8% (n = 330,000) | inhibition, % at 10 µM | Recombinant SENP6 catalytic domain, aminoluciferin luminescence | Sentrin-specific protease 6 (Homo sapiens), Q9GZR1;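 active = inhibition above about 50% at the single tested dose, limit read from the data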
SENP1 FRET inh: human SENP1 catalytic domain inhibitors, primary screen, biochemical, FRET, uHTS; Sentrin-specific protease 1 (Homo sapiens), Q9P0U3; recombinant SENP1 catalytic domain, CyPet-SUMO1-YPet FRET cleavage; inhibition, % at 10 µM; actives 0.21% (n = 360,000); AID 624204, 2012;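 active = inhibition at least 30% at 10 µM, raw YFP signal under a set limit, fluorescence ratio 0.5 to 1.5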
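Assay system: hSENP1 catalytic domain, recombinant. Amount: SENP1 enzyme, 20 pM final. Schedule: 50 min reaction, RT, dark. Technique: FRET, CFP and YFP emission. Control set: no-enzyme wells low, DMSO-plus-enzyme wells high control.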
SENP7 inh: SENP7 protease inhibitors, primary screen, biochemical, luminescence, uHTS; recombinant SENP7, Z-RLRGG-aminoluciferin luminescence, 40 min; actives 1.5% (n = 330,000); AID 434973, 2010; inhibition, % at 5 µM;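 active = inhibition above about 50% at the single test dose, limit read from the data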
SENP8 block-1: SENP8 protease inhibitors, primary screen, biochemical, luminescence; Sentrin-specific protease 8 (Homo sapiens), Q96LD8; purified SENP8, Z-RLRGG-aminoluciferin cleavage; inhibition, % at 10 µM; actives 1.2% (n = 330,000); in the data active = inhibition above about 50%
SENP8 block-2: human SENP8 protease inhibitors, primary screen, biochemical, fluorescence, Nedd8 protein substrate, uHTS | Sentrin-specific protease 8 (Homo sapiens), Q96LD8 | recombinant SENP8 | inhibition, % at 20 µM | actives 0.64% (n = 360,000) | AID 602440, 2012; in the data active = inhibition mostly above about 40%, no sharp cut-off; inactive = mostly below about 27%
CendR NRP1 mod: modulators of CendR peptide binding to NRP-1, primary screen, biochemical, fluorescence polarization, uHTS | FAM-RPARPAR peptide binding to NRP-1 | inhibition, % at 25 µM | actives 0.85% (n = 360,000) | AID 602438, 2012;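 active = inhibition or corrected inhibition above about 18%, plus a signal ratio from 0.5 to 1.5, limit read from the data, passing the limit was not always enough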
Target sequence (O14786 whole entry, looked up): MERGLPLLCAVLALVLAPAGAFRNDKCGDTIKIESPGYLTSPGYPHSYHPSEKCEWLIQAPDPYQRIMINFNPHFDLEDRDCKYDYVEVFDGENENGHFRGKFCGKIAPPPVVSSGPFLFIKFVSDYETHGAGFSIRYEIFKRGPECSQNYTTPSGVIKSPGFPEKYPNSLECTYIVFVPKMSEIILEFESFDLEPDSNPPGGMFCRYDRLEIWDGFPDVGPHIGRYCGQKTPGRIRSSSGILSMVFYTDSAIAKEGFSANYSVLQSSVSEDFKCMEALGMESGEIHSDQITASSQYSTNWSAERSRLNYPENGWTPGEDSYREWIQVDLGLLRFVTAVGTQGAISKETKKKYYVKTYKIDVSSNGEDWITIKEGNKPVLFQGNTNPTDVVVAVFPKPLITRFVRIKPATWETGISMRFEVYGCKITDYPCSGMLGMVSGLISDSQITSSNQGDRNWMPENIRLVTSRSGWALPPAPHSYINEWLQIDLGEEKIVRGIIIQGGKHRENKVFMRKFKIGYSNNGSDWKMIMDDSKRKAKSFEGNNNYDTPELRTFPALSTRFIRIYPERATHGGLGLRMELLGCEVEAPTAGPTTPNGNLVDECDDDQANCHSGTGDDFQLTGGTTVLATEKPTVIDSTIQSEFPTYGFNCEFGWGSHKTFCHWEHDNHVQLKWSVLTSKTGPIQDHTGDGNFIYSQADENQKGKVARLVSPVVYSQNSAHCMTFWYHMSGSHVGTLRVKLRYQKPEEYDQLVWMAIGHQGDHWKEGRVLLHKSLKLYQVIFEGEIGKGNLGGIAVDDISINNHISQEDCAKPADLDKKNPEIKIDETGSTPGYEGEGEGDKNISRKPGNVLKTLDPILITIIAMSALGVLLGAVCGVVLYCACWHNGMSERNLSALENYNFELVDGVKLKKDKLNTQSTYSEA
SENP8 conf: human SENP8 protease inhibitors, confirmation, biochemical, Nedd8 protein substrate, single concentration | inhibition, % at 25 µM | AID 624319, 2012 | shares compounds with SENP8 block-2 | actives 15% (n = 1,400) | purified SENP8, Nedd8-AMC/pro-Nedd8 cleavage fluorescence, 30 min; in the data active = inhibition mostly above about 39%, no sharp cut-off; inactive = mostly below about 34%
Hits are given with their value; n = inactive; x = no result shown. Sampled rows, rich in hits. Any-hit rate of the full collection: about 3.3%.

SMILES	SENP6 inh	SENP1 FRET inh	SENP7 inh	SENP8 block-1	SENP8 block-2	CendR NRP1 mod	SENP8 conf
FC(F)(F)c1cc(Cl)c2nc(-c3ccco3)c(Cc3ccccc3C(F)(F)F)n2c1	x	n	x	x	n	n	x
O=C1N=c2ccccc2=C1c1sc(NS(=O)(=O)c2ccccc2)nc1O	n	n	n	n	n	n	x
C=CCNc1nc2c3ccccc3n(C(C)=O)c2s1	n	n	n	n	51	n	n
COc1ccc(C(=O)N/C(=C\c2ccc(-c3cccc([N+](=O)[O-])c3)o2)C(=O)NCCCN2CCOCC2)cc1	x	n	x	x	35.4	n	n
Cc1ccc(-n2nc(C)c3cc(C(=O)O)sc32)cc1	n	n	n	n	n	n	x
O=C1Cc2ccccc2C(=O)N1c1ccc(F)cc1Cl	n	n	n	n	72	n	50
Cc1cc2c(cc1C)NC(=O)CC(c1ccccc1)=N2	x	n	x	x	n	n	x
COc1ccc(-c2cc(CNc3nc(NCc4ccccc4OC)nc4ccsc34)on2)cc1	x	n	x	x	n	n	x
C[C@@H]1CN([C@H](C)CO)C(=O)CCCn2nncc2CO[C@@H]1CN(C)S(=O)(=O)c1ccc(C#N)cc1	x	n	x	x	n	n	x
CCOC(=O)C1(C)C=C(Nc2ccc(O)cc2)C(=O)N1c1ccc(O)cc1 (configuration not stated)	n	n	n	n	61	n	n
Cc1cc(C(F)(F)F)nc(-n2cc(-c3cccc(N)c3)nn2)n1	n	n	n	n	n	n	x
COc1ccc(C(=O)C(CCCCC(CN(C)C)C(=O)c2ccc(OC)cc2)CN(C)C)cc1 (configuration not stated)	n	n	n	n	41.7	n	n
O=C(C=Cc1ccccc1)Nc1ccccc1	x	n	x	x	n	n	x
CCOc1ccc(N=C(C)c2ccccc2O)cc1	n	n	n	n	42	n	n
CN1CCN(c2cc(-c3cc(O)c4ncccc4c3)ccn2)CC1	n	n	n	n	52	n	48
Cc1ccc(OCCCC(=O)N(C)CC(=O)Nc2ccccc2Br)cc1	n	n	n	n	37	n	n
Cc1ccc(N=C2N=C(N)c3ccccc32)c(C)c1	n	n	n	n	41.5	n	n
CC(C)=C[C@H]1C[C@H](C)[C@H]2CC[C@H](C)c3c(O)c(O[C@H]4OC[C@H](O)[C@@H](O)[C@@H]4O)c(C)c1c32	x	n	x	x	n	n	x
O=C(COc1ccc(Br)cc1CO)Nc1ccc(F)cc1	n	n	n	n	41	26	n
CCOC(=O)c1sc(N2N=C(C)C(N=Nc3cccc(C)c3)C2=O)nc1C (configuration not stated)	n	n	n	n	n	n	x
O=C(COc1ccccc1)N1CCN(C(=O)c2cccc(F)c2)CC1	n	n	n	n	41	n	n
COC(=O)[C@@]12C[C@@H](CC(=O)NCc3ccc(OC)c(OC)c3)C(=O)N(Cc3ccco3)C1=CCC(C)(C)C2	x	n	x	x	n	n	x
CC(=O)c1ccc(-n2nnnc2SCC(=O)N2CCc3ccccc3C2)cc1	x	n	x	x	61.4	n	78.9
COc1ccc(N2CC(C(=O)N[C@@H](C)C(=O)N[C@H](CO)c3ccccc3)CC2=O)cc1 (some centres not stated)	n	n	n	n	53	n	n
CCN(CC)CCNC(=O)c1ccc(NC(=O)c2cccc(S(=O)(=O)N3CCc4ccccc43)c2)cc1	n	n	n	n	n	n	x
SMILES	SENP6 inh	SENP1 FRET inh	SENP7 inh	SENP8 block-1	SENP8 block-2	CendR NRP1 mod	SENP8 conf
Cc1c(C)c(C)c(C(=O)C2CCN(c3ccc([N+](=O)[O-])cn3)CC2)c(C)c1C	n	n	n	n	44	n	n
Cc1ccc(Sc2ncccc2COC(=O)Nc2ccccc2)cc1	n	n	n	n	40.0	n	n
O=C(Nc1cc(-c2ccccc2)[nH]n1)c1ccc(Cl)cc1	69	n	67	n	40	n	n
CCN(CC)CCn1c(OC)cc(=O)[nH]c1=O	n	n	n	n	42.8	n	n
CC(C)(CN1CCCN(CC(C)(C)C(=O)O)C1=O)C(=O)O	x	n	x	x	n	n	x
Cc1cc(NS(=O)(=O)c2ccc(NC(=O)C(C(C)C)N3C(=O)c4ccccc4C3=O)cc2)nc(C)n1 (configuration not stated)	n	n	n	n	n	n	x
Cc1cccc(C)c1NC(=O)NS(=O)(=O)c1ccccc1	x	n	x	x	n	n	x
CC(=NNC(=S)N1CC2CCC(CC2)C1)c1ccncn1	x	n	x	x	n	n	x
CCC(=O)Nc1c(C#N)c2nc3ccccc3nc2n1C1CCCCC1	n	n	n	n	n	n	x
CCCCCCN1C=CC=C/C1=C/C=C(C#N)C#N	n	n	n	n	49.6	n	n
COC(=O)C(CC(C)C)NC(=O)c1ccc([N+](=O)[O-])cc1 (configuration not stated)	n	n	n	n	42.6	n	n
COC(=O)C1=C(C)N(C2CCCCC2)C(=O)C1	n	n	n	n	42	n	n
CC(=O)Nc1ccc(-c2nc3ccccc3c(=O)o2)cc1	n	n	n	n	n	n	x
C[C@@H]1CCCCO[C@H](CN(C)Cc2ccc(C(F)(F)F)cc2)[C@@H](C)CN([C@H](C)CO)C(=O)c2cc(NS(=O)(=O)c3cn(C)cn3)ccc2O1	x	n	x	x	n	n	x
COc1ccccc1NS(=O)(=O)c1ccc(N/N=C/c2c(C)nn(-c3ccccc3)c2N2CCCC2)c([N+](=O)[O-])c1	n	n	n	n	44.9	n	n
Nc1cc([N+](=O)[O-])cc2oc(-c3ccccc3)cc12	n	34	n	n	36	n	n
CC(=O)N/N=C(\C)C1COc2ccccc2O1 (configuration not stated)	n	n	n	n	40.8	n	n
O=C(O)c1cc(O)c2c(c1)[C@@H]([C@H]1c3cc(C(=O)O)cc(O)c3C(=O)c3c(O[C@@H]4O[C@H](CO)[C@@H](O)[C@H](O)[C@H]4O)cccc31)c1cccc(OC3O[C@H](CO)[C@@H](O)[C@H](O)[C@H]3O)c1C2=O (some centres not stated)	n	n	n	n	n	n	x
